# Laboratory results as given in ChEMBL document CHEMBL3875209, “Synthesis and biological evaluation of cis-restricted triazole/tetrazole mimics of combretastatin-benzothiazole hybrids as tubulin polymerization inhibitors and apoptosis inducers” (Bioorg Med Chem, 2017).
# Assay: Antiproliferative activity against human DU145 cells after 48 hrs by MTT assay
# Assay type: functional, cell-based
# Settings: DU-145, 48 h
# In short: (§1)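 MTT assay. Cells seeded in DMEM with 10% FBS and left 24 h at 37 °C in CO2 before compound treatment for 48 h. MTT (5 mg/mL stock) added for 4 h, formazan dissolved in DMSO, absorbance read at 570 nm. IC50 taken as the mean of three independent experiments.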
row,Structure (SMILES),IC50 [µM]
1,COc1ccc2nc(-c3ccc(-n4cc(-c5cc(OC)c(OC)c(OC)c5)nn4)c(C)c3)sc2c1,18.2
2,COc1cc(-c2nc3cc(OC)c(OC)c(OC)c3s2)ccc1-n1cc(-c2cc(OC)c(OC)c(OC)c2)nn1,15.9
3,COc1cc(-c2nnnn2-c2ccc(-c3nc4ccc(F)cc4s3)cc2)cc(OC)c1OC,4.57
4,COc1cc(-c2nncn2-c2ccc(-c3nc4ccc(F)cc4s3)cc2)cc(OC)c1OC,8.21
5,COc1cc(OC)c2sc(-c3ccc(-n4nnnc4-c4cc(OC)c(OC)c(OC)c4)c(C)c3)nc2c1,11.7
6,COc1ccc2nc(-c3ccc(-n4cnnc4-c4cc(OC)c(OC)c(OC)c4)cc3)sc2c1,11.2
7,COc1cc(-c2cn(-c3ccc(-c4nc5cc(OC)c(OC)c(OC)c5s4)cc3C)nn2)cc(OC)c1OC,15.8
8,COc1cc(-c2nc3cc(OC)c(OC)c(OC)c3s2)ccc1-n1nnnc1-c1cc(OC)c(OC)c(OC)c1,10.8
9,COc1cc(-c2nc3ccc(F)cc3s2)ccc1-n1nnnc1-c1cc(OC)c(OC)c(OC)c1,4.77
10,COc1cc(OC)c2sc(-c3ccc(-n4cc(-c5cc(OC)c(OC)c(OC)c5)nn4)cc3)nc2c1,9.33
11,COc1cc(-c2nncn2-c2ccc(-c3nc4cc(OC)c(OC)c(OC)c4s3)cc2C)cc(OC)c1OC,0.7
12,COc1cc(-c2nc3ccc(F)cc3s2)ccc1-n1cnnc1-c1cc(OC)c(OC)c(OC)c1,7.58
13,COc1cc(OC)c2sc(-c3ccc(-n4cnnc4-c4cc(OC)c(OC)c(OC)c4)c(OC)c3)nc2c1,10.2
14,COc1cc(-c2cn(-c3ccc(-c4nc5ccc(F)cc5s4)cc3)nn2)cc(OC)c1OC,8.12
15,COc1ccc2nc(-c3ccc(-n4nnnc4-c4cc(OC)c(OC)c(OC)c4)cc3)sc2c1,9.12
16,COc1cc(OC)c2sc(-c3ccc(-n4cc(-c5cc(OC)c(OC)c(OC)c5)nn4)c(C)c3)nc2c1,10.2
17,COc1cc(-c2nc3ccc(F)cc3s2)ccc1-n1cc(-c2cc(OC)c(OC)c(OC)c2)nn1,14.2

# Assay: Antiproliferative activity against human HeLa cells after 48 hrs by MTT assay
# Assay type: functional, cell-based
# Settings: not given
# In short: as §1
row,Structure (SMILES),IC50 [µM]
1,COc1ccc2nc(-c3ccc(-n4cc(-c5cc(OC)c(OC)c(OC)c5)nn4)c(C)c3)sc2c1,13.1
2,COc1cc(-c2nc3cc(OC)c(OC)c(OC)c3s2)ccc1-n1cc(-c2cc(OC)c(OC)c(OC)c2)nn1,17.8
3,COc1cc(-c2nnnn2-c2ccc(-c3nc4ccc(F)cc4s3)cc2)cc(OC)c1OC,2.23
4,COc1cc(-c2nncn2-c2ccc(-c3nc4ccc(F)cc4s3)cc2)cc(OC)c1OC,7
5,COc1cc(OC)c2sc(-c3ccc(-n4nnnc4-c4cc(OC)c(OC)c(OC)c4)c(C)c3)nc2c1,8.7
6,COc1ccc2nc(-c3ccc(-n4cnnc4-c4cc(OC)c(OC)c(OC)c4)cc3)sc2c1,10
7,COc1cc(-c2cn(-c3ccc(-c4nc5cc(OC)c(OC)c(OC)c5s4)cc3C)nn2)cc(OC)c1OC,11.3
8,COc1cc(-c2nc3cc(OC)c(OC)c(OC)c3s2)ccc1-n1nnnc1-c1cc(OC)c(OC)c(OC)c1,5.79
9,COc1cc(-c2nc3ccc(F)cc3s2)ccc1-n1nnnc1-c1cc(OC)c(OC)c(OC)c1,4.36
10,COc1cc(OC)c2sc(-c3ccc(-n4cc(-c5cc(OC)c(OC)c(OC)c5)nn4)cc3)nc2c1,9.05
11,COc1cc(-c2nncn2-c2ccc(-c3nc4cc(OC)c(OC)c(OC)c4s3)cc2C)cc(OC)c1OC,0.21
12,COc1cc(-c2nc3ccc(F)cc3s2)ccc1-n1cnnc1-c1cc(OC)c(OC)c(OC)c1,2.81
13,COc1cc(OC)c2sc(-c3ccc(-n4cnnc4-c4cc(OC)c(OC)c(OC)c4)c(OC)c3)nc2c1,6.45
14,COc1cc(-c2cn(-c3ccc(-c4nc5ccc(F)cc5s4)cc3)nn2)cc(OC)c1OC,3.46
15,COc1ccc2nc(-c3ccc(-n4nnnc4-c4cc(OC)c(OC)c(OC)c4)cc3)sc2c1,6.6
16,COc1cc(OC)c2sc(-c3ccc(-n4cc(-c5cc(OC)c(OC)c(OC)c5)nn4)c(C)c3)nc2c1,8.12
17,COc1cc(-c2nc3ccc(F)cc3s2)ccc1-n1cc(-c2cc(OC)c(OC)c(OC)c2)nn1,10.1

# Assay: Antiproliferative activity against human A549 cells after 48 hrs by MTT assay
# Assay type: functional, cell-based
# Settings: A549, 48 h
# In short: as §1
row,Structure (SMILES),IC50 [µM]
1,COc1ccc2nc(-c3ccc(-n4cc(-c5cc(OC)c(OC)c(OC)c5)nn4)c(C)c3)sc2c1,15.8
2,COc1cc(-c2nc3cc(OC)c(OC)c(OC)c3s2)ccc1-n1cc(-c2cc(OC)c(OC)c(OC)c2)nn1,11
3,COc1cc(-c2nnnn2-c2ccc(-c3nc4ccc(F)cc4s3)cc2)cc(OC)c1OC,2.07
4,COc1cc(-c2nncn2-c2ccc(-c3nc4ccc(F)cc4s3)cc2)cc(OC)c1OC,6.58
5,COc1cc(OC)c2sc(-c3ccc(-n4nnnc4-c4cc(OC)c(OC)c(OC)c4)c(C)c3)nc2c1,5.38
6,COc1ccc2nc(-c3ccc(-n4cnnc4-c4cc(OC)c(OC)c(OC)c4)cc3)sc2c1,7.24
7,COc1cc(-c2cn(-c3ccc(-c4nc5cc(OC)c(OC)c(OC)c5s4)cc3C)nn2)cc(OC)c1OC,9.77
8,COc1cc(-c2nc3cc(OC)c(OC)c(OC)c3s2)ccc1-n1nnnc1-c1cc(OC)c(OC)c(OC)c1,3.8
9,COc1cc(-c2nc3ccc(F)cc3s2)ccc1-n1nnnc1-c1cc(OC)c(OC)c(OC)c1,1.38
10,COc1cc(OC)c2sc(-c3ccc(-n4cc(-c5cc(OC)c(OC)c(OC)c5)nn4)cc3)nc2c1,7.61
11,COc1cc(-c2nncn2-c2ccc(-c3nc4cc(OC)c(OC)c(OC)c4s3)cc2C)cc(OC)c1OC,0.23
12,COc1cc(-c2nc3ccc(F)cc3s2)ccc1-n1cnnc1-c1cc(OC)c(OC)c(OC)c1,1.22
13,COc1cc(OC)c2sc(-c3ccc(-n4cnnc4-c4cc(OC)c(OC)c(OC)c4)c(OC)c3)nc2c1,7.24
14,COc1cc(-c2cn(-c3ccc(-c4nc5ccc(F)cc5s4)cc3)nn2)cc(OC)c1OC,1.41
15,COc1ccc2nc(-c3ccc(-n4nnnc4-c4cc(OC)c(OC)c(OC)c4)cc3)sc2c1,3.8
16,COc1cc(OC)c2sc(-c3ccc(-n4cc(-c5cc(OC)c(OC)c(OC)c5)nn4)c(C)c3)nc2c1,7.76
17,COc1cc(-c2nc3ccc(F)cc3s2)ccc1-n1cc(-c2cc(OC)c(OC)c(OC)c2)nn1,6.02

# Assay: Antiproliferative activity against human HepG2 cells after 48 hrs by MTT assay
# Assay type: functional, cell-based
# Settings: HepG2, 48 h
# In short: as §1
row,Structure (SMILES),IC50 [µM]
1,COc1ccc2nc(-c3ccc(-n4cc(-c5cc(OC)c(OC)c(OC)c5)nn4)c(C)c3)sc2c1,20.1
2,COc1cc(-c2nc3cc(OC)c(OC)c(OC)c3s2)ccc1-n1cc(-c2cc(OC)c(OC)c(OC)c2)nn1,29.9
3,COc1cc(-c2nnnn2-c2ccc(-c3nc4ccc(F)cc4s3)cc2)cc(OC)c1OC,7.95
4,COc1cc(-c2nncn2-c2ccc(-c3nc4ccc(F)cc4s3)cc2)cc(OC)c1OC,10.4
5,COc1cc(OC)c2sc(-c3ccc(-n4nnnc4-c4cc(OC)c(OC)c(OC)c4)c(C)c3)nc2c1,9.74
6,COc1ccc2nc(-c3ccc(-n4cnnc4-c4cc(OC)c(OC)c(OC)c4)cc3)sc2c1,11.6
7,COc1cc(-c2cn(-c3ccc(-c4nc5cc(OC)c(OC)c(OC)c5s4)cc3C)nn2)cc(OC)c1OC,18.6
8,COc1cc(-c2nc3cc(OC)c(OC)c(OC)c3s2)ccc1-n1nnnc1-c1cc(OC)c(OC)c(OC)c1,16
9,COc1cc(-c2nc3ccc(F)cc3s2)ccc1-n1nnnc1-c1cc(OC)c(OC)c(OC)c1,1.24
10,COc1cc(OC)c2sc(-c3ccc(-n4cc(-c5cc(OC)c(OC)c(OC)c5)nn4)cc3)nc2c1,17.4
11,COc1cc(-c2nncn2-c2ccc(-c3nc4cc(OC)c(OC)c(OC)c4s3)cc2C)cc(OC)c1OC,1.25
12,COc1cc(-c2nc3ccc(F)cc3s2)ccc1-n1cnnc1-c1cc(OC)c(OC)c(OC)c1,2.75
13,COc1cc(OC)c2sc(-c3ccc(-n4cnnc4-c4cc(OC)c(OC)c(OC)c4)c(OC)c3)nc2c1,9.2
14,COc1cc(-c2cn(-c3ccc(-c4nc5ccc(F)cc5s4)cc3)nn2)cc(OC)c1OC,7.76
15,COc1ccc2nc(-c3ccc(-n4nnnc4-c4cc(OC)c(OC)c(OC)c4)cc3)sc2c1,9.05
16,COc1cc(OC)c2sc(-c3ccc(-n4cc(-c5cc(OC)c(OC)c(OC)c5)nn4)c(C)c3)nc2c1,15.5
17,COc1cc(-c2nc3ccc(F)cc3s2)ccc1-n1cc(-c2cc(OC)c(OC)c(OC)c2)nn1,13.9

# Assay: Antiproliferative activity against human MCF7 cells after 48 hrs by MTT assay
# Assay type: functional, cell-based
# Settings: MCF7, 48 h
# In short: as §1
row,Structure (SMILES),IC50 [µM]
1,COc1ccc2nc(-c3ccc(-n4cc(-c5cc(OC)c(OC)c(OC)c5)nn4)c(C)c3)sc2c1,22
2,COc1cc(-c2nc3cc(OC)c(OC)c(OC)c3s2)ccc1-n1cc(-c2cc(OC)c(OC)c(OC)c2)nn1,27.8
3,COc1cc(-c2nnnn2-c2ccc(-c3nc4ccc(F)cc4s3)cc2)cc(OC)c1OC,8.57
4,COc1cc(-c2nncn2-c2ccc(-c3nc4ccc(F)cc4s3)cc2)cc(OC)c1OC,12.5
5,COc1cc(OC)c2sc(-c3ccc(-n4nnnc4-c4cc(OC)c(OC)c(OC)c4)c(C)c3)nc2c1,17.2
6,COc1ccc2nc(-c3ccc(-n4cnnc4-c4cc(OC)c(OC)c(OC)c4)cc3)sc2c1,9.5
7,COc1cc(-c2cn(-c3ccc(-c4nc5cc(OC)c(OC)c(OC)c5s4)cc3C)nn2)cc(OC)c1OC,20.8
8,COc1cc(-c2nc3cc(OC)c(OC)c(OC)c3s2)ccc1-n1nnnc1-c1cc(OC)c(OC)c(OC)c1,16.6
9,COc1cc(-c2nc3ccc(F)cc3s2)ccc1-n1nnnc1-c1cc(OC)c(OC)c(OC)c1,1.52
10,COc1cc(OC)c2sc(-c3ccc(-n4cc(-c5cc(OC)c(OC)c(OC)c5)nn4)cc3)nc2c1,19.9
11,COc1cc(-c2nncn2-c2ccc(-c3nc4cc(OC)c(OC)c(OC)c4s3)cc2C)cc(OC)c1OC,2.99
12,COc1cc(-c2nc3ccc(F)cc3s2)ccc1-n1cnnc1-c1cc(OC)c(OC)c(OC)c1,2.49
13,COc1cc(OC)c2sc(-c3ccc(-n4cnnc4-c4cc(OC)c(OC)c(OC)c4)c(OC)c3)nc2c1,8.57
14,COc1cc(-c2cn(-c3ccc(-c4nc5ccc(F)cc5s4)cc3)nn2)cc(OC)c1OC,10.7
15,COc1ccc2nc(-c3ccc(-n4nnnc4-c4cc(OC)c(OC)c(OC)c4)cc3)sc2c1,11.2
16,COc1cc(OC)c2sc(-c3ccc(-n4cc(-c5cc(OC)c(OC)c(OC)c5)nn4)c(C)c3)nc2c1,18.8
17,COc1cc(-c2nc3ccc(F)cc3s2)ccc1-n1cc(-c2cc(OC)c(OC)c(OC)c2)nn1,16.1
